Most compounds without a hit are left out; they make up all but 2.5% or so of the library.
VIM-2 inh – VIM-2 metallo-beta-lactamase inhibitors, primary screen, biochemical, epi-absorbance readout, Pseudomonas aeruginosa enzyme | purified VIM-2, nitrocefin hydrolysis, epi-absorbance fluorescence | inhibition, % at 5.6 µM | actives 0.89% (n = 290,000) | AID 1527, 2009;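 active = inhibition above the mean of all tested compounds plus 3 SD, cutoff set per screening run, cut at about 7.5% in these data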;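 also: red hydrolysis product quenches plate fluorescence so inhibitors raise well fluorescence; 0% = enzyme with DMSO and 100% = DMSO without enzyme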
IMP-1 inh – IMP-1 metallo-beta-lactamase inhibitors, primary screen, biochemical, epi-absorbance readout, Pseudomonas aeruginosa enzyme | metallo-beta-lactamase IMP-1 (Pseudomonas aeruginosa) | purified IMP-1, nitrocefin hydrolysis, epi-absorbance fluorescence | inhibition, % at 5.6 µM | actives 0.45% (n = 290,000) | AID 1556, 2009;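 active = inhibition above the mean plus 3 SD of all compounds in the same screening run, cut at about 4.5% in these data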;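 also: 0% = IMP-1 with DMSO and 100% = DMSO wells lacking enzyme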
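System: purified IMP-1 / Input: IMP-1 dispensed at 0.2 nM / Medium: 50 mM HEPES pH 7.1, 50 µM ZnSO4, 0.05% Brij 35 / Timing: 15 min enzyme–compound preincubation, then 25 min nitrocefin reaction, 25 °C / Technique: plate fluorescence quenching by hydrolysis product, ex 480/em 530 nm / Repeats: singlicate testing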
dFosB act – activators of delta FosB homodimer, primary screen, biochemical, fluorescence polarization, TAMRA-CDK5 oligo, single point. Protein FosB (Mus musculus), P13346. purified delta FosB; percent of positive-control signal above neutral wells. activation, % at 25 µM. actives 0.99% (n = 340,000). AID 493131, 2011;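 active = mean activation above about 17%, with every replicate also reaching it, limit read from the data, passing the limit was not always enough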
Target sequence (P13346 whole entry, looked up): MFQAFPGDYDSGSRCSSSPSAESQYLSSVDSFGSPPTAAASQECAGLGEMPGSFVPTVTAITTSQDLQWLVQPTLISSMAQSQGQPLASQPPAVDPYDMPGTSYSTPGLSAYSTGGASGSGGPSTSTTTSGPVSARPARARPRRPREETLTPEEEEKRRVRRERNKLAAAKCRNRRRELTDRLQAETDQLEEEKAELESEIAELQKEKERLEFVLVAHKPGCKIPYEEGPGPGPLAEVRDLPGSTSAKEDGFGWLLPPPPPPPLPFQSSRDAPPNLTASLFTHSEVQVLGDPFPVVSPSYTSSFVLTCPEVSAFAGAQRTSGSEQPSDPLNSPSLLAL
m5-HT2A agonist – mouse Htr2a agonists via beta-arrestin recruitment, primary screen, cell-based, luminescence; 5-hydroxytryptamine receptor 2A (Mus musculus), P35363; CHO-K1 mHTR2A beta-arrestin complementation; percent of 30 µM serotonin response; activation, % at 7.6 µM; actives 0.66% (n = 360,000);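 active = activation above a run cutoff, the mean activation of all tested compounds plus 3 SD, cut at about 14% in these data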;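 also: 0% = plate median of compound wells and 100% = 30 µM serotonin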
OPRM1 ag – OPRM1 agonists via beta-arrestin recruitment, confirmation, counter-screen for mouse HTR2A agonist project, cell-based, luminescence, single concentration; shares compounds with m5-HT2A agonist; U2OS OPRM1 beta-arrestin PathHunter; DMSO 0%, DAMGO 9.3 µM 100%; activation, % at 9.3 µM; actives 5.3% (n = 2,300); AID 624380, 2012;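 active = mean activation above the mean of DMSO-only wells plus 3 SD, cut at about 0.5% in these data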
HTR2A ag conf – mouse HTR2A agonists, beta-arrestin recruitment, confirmation, cell-based, luminescence, CHO-K1 PathHunter, triplicate. actives 19% (n = 2,300). shares compounds with m5-HT2A agonist. activation, % at 7.6 µM. DMSO 0%, 30 µM serotonin 100%;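 active = mean activation across triplicates above the hit threshold derived in the original primary screen, cut at about 15% in these data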
The depositor's hits bear a star; ? = inconclusive; . = no result given.

SMILES	VIM-2 inh	IMP-1 inh	dFosB act	m5-HT2A agonist	OPRM1 ag	HTR2A ag conf
O=C(/C=C/c1cccs1)NC(=S)Nc1ccc(C(=O)O)cc1	-3	-2	0	5	.	.
O=C(NCCCN1CCCC1)c1ccc2c(Cl)c3c(nc2c1)CCCC3	2	-2	-23	-5	.	.
N#Cc1c(NC(=O)C(=O)NCCCN2CCOCC2)sc2c1CCCC2	0	-2	-4	3	.	.
Cc1ccc2cc(C)c3nnc(SCC(=O)NCc4ccco4)n3c2c1	7	-5	-27	-3	.	.
CCOC(=O)C1CCN(C(=O)CSCc2nc(-c3ccc(OCC)cc3)oc2C)CC1	-5	-3	-15	16*	0	0
CC(=O)Nc1cc(-c2cccc(C(=O)NCCO)c2)cn2c(-c3cccc(C(F)(F)F)c3)cnc12	.	.	.	4	.	.
O=C(CN1C(=O)NC(Cc2ccccc2)C1=O)Nc1ccccc1OC(F)F (stereo not drawn)	.	.	0	18*	0	0
O=C(O)c1nn(CC(=O)N(C2CCCCC2)C2CCCCC2)c(=O)c2ccccc12	-1	-2	-16	33*	0	1
O=C1CC(c2ccccc2)=NN1c1ccccc1	.	.	-15	15*	-1	-2
CN(CC(=O)Nc1ccc(Cl)cc1)CC(=O)N1CCc2ccccc21	.	.	.	17*	0	2
O=C(CSc1nnnn1-c1ccccc1)Nc1nsc(-c2ccccc2)n1	-2	0	2	-1	.	.
c1ccc(C(c2ccccc2)c2ccn[nH]2)cc1	-3	-3	1	-4	.	.
Cc1ccc(NC(=O)NC(=O)COC(=O)c2ccc(O)cc2O)c(C)c1	.	.	.	15*	0	-1
CC(C(=O)Nc1sc2c(c1C#N)CCCCC2)N1C(=O)c2ccccc2C1=O (stereo not drawn)	-4	-3	-7	25*	0	-1
CCCCn1c(N)c(N(CCC(C)C)C(=O)c2ccc([N+](=O)[O-])s2)c(=O)[nH]c1=O	.	.	-7	19*	0	-4
Cc1cccc(C)c1NC(=O)CN(C)C(=O)CC1OC(=O)c2ccccc21 (stereo not drawn)	.	.	0	18*	-1	-1
Cc1ccc(/C=N/n2c(C)cc(C)c(C#N)c2=O)cc1	-2	-5	1	-2	.	.
Cc1ccc(S(=O)(=O)N2CC3(O)CN(C(=O)OC(C)C)N(C(=O)OC(C)C)CC3(OC(=O)NCC3CCCCC3)C2)cc1 (stereo not drawn)	.	.	.	1	.	.
CS(=O)(=O)CCC(C(=O)OCc1ccc(Cl)cc1)N1C(=O)c2ccccc2C1=O (stereo not drawn)	-1	1	-11	17*	0	-3
CCC(C)(C)NC(=O)CN(C(=O)c1csnn1)c1ccccc1-c1ccccc1	-2	-3	5	16*	-1	-4
NC(=O)c1ccc(NC(=O)CN2CCN(c3ccccc3)CC2)cc1	0	0	-3	10	.	.
O=C(Nc1nnc(C2CC2)s1)c1cccc(S(=O)(=O)N2CC(c3ccccc3)CC2=O)c1 (stereo not drawn)	-2	-5	-10	17*	-1	-6
Cc1ccc(C(=O)OCC(=O)NCc2cccc(Cl)c2)cc1S(=O)(=O)N1CCCCC1	.	.	-8	17*	0	-6
c1ccc2c(c1)CCN2CCN1CCc2ccccc21	-1	0	?	-3	.	.
O=C(CSc1nc(-c2ccco2)cc(C(F)(F)F)n1)N1CCSCC1	1	-2	-2	4	.	.
CN1C(=O)C(CC(=O)NC2CCCCC2)SC1=Nc1ccccc1 (stereo not drawn)	-1	-3	-9	23*	-1	-3
N#CC1(C(N)=O)OC12CCS(=O)(=O)c1ccccc12 (stereo not drawn)	.	.	0	-2	.	.
